Data taken from ChEMBL document CHEMBL2401641, “Design and synthesis of N-alkyldeoxynojirimycin derivatives with improved metabolic stability as inhibitors of BVDV and Tacaribe virus” (Bioorg Med Chem Lett, 2013).

Experiments:
[1] = Metabolic stability in rat liver microsomes assessed as compound remaining at 2 uM after 60 mins in presence of NADPH; type: ADME, Microsome; settings: read-out: Stability
Outline: (§1)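 Liver microsomes at 0.5mg/ml incubated at 37°C with test compound at 2μM in the presence of 1mM NADPH. Percent of parent compound remaining measured at 60 min. Run by a contract lab.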

[2] = Metabolic stability in human liver microsomes assessed as compound remaining at 2 uM after 60 mins in presence of NADPH; type: ADME, Microsome; settings: read-out: Stability; outline: as §1
[3] = Metabolic stability in mouse liver microsomes assessed as compound remaining at 2 uM after 60 mins in presence of NADPH; type: ADME, Microsome; settings: read-out: Stability; outline: as §1
[4] = Cytotoxicity against MDBK cells by MTT assay; type: cell-based, Bos taurus; settings: cattle
[5] = Cytotoxicity against human Huh7.5 cells by MTT assay; type: cell-based, Huh-7
[6] = tested on: Tacaribe virus; experiment: Antiviral activity against Tacaribe virus infected in human Huh7.5 cells assessed as reduction in viral yield after 3 days by neutral-red staining-based microscopic analysis; type: functional, organism-based; settings: Mammarenavirus tacaribeense, Huh-7, 72 h
Outline: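 Huh7 cells infected with Tacaribe virus at MOI 0.01. Compounds were added immediately after virus incubation at 0.01 to 100 μM. Progeny titers were determined by standard virus yield reduction assay in Vero cells, and EC50 was derived.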

[7] = tested on: Bovine viral diarrhea virus 1; experiment: Antiviral activity against Bovine viral diarrhea virus infected in MDBK cells assessed as reduction in viral yield after 3 days by neutral-red staining-based microscopic analysis; type: functional, organism-based; settings: Bovine viral diarrhea virus isolates and strains, 72 h
Outline: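 BVDV titers from treated infected cultures were determined by standard virus yield reduction assay in MDBK cells, and EC50 was derived.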

| Compound | remaining at 1 h, 2 µM [1] | remaining at 1 h, 2 µM [2] | remaining at 1 h, 2 µM [3] | CC50 [4] | CC50 [5] | EC50 [6] | EC50 [7] |
| --- | --- | --- | --- | --- | --- | --- | --- |
| CC(C)(C)C(=O)N(CCCCCCN1C[C@H](O)[C@@H](O)[C@H](O)[C@H]1CO)c1ccc(F)cc1F | 21.6% | 36.1% | 55.3% |  |  |  |  |
| CC(C)(C)C(=O)N(CCCCCCN1C[C@H](O)[C@@H](O)[C@H](O)[C@H]1CO)C1CCCCC1 | 26.9% | 41.6% | 58.6% | > 500 µM |  |  |  |
| O=S(=O)(c1ccccc1)N(CCCCCCN1C[C@H](O)[C@@H](O)[C@H](O)[C@H]1CO)C1CCCCC1 | 3.83% | 13% | 42.8% | 200 µM | 280 µM | 1.6 µM | 0.5 µM |
| O=C(c1ccccc1)N(CCCCCCN1C[C@H](O)[C@@H](O)[C@H](O)[C@H]1CO)C1CCCCC1 | 77.4% | 82.6% | 97.4% | > 500 µM | > 500 µM | 0.6 µM | 0.32 µM |
| O=C(c1cc(F)c(F)cc1F)N(CCCCCCN1C[C@H](O)[C@@H](O)[C@H](O)[C@H]1CO)C1CCCCC1 |  |  |  | > 500 µM | > 500 µM | 0.6 µM | 0.27 µM |
| CS(=O)(=O)N(CCCCCCN1C[C@H](O)[C@@H](O)[C@H](O)[C@H]1CO)C1CCCCC1 | 65.7% | 95.5% | 86.9% | > 500 µM | > 500 µM | 0.7 µM | 0.2 µM |
| CC(C)(C)S(=O)(=O)N(CCCCCCN1C[C@H](O)[C@@H](O)[C@H](O)[C@H]1CO)C1CCCCC1 | 12.1% | 50.2% | 65.4% | > 500 µM | > 500 µM | 0.4 µM | 0.31 µM |
| CC(C)OP(=O)(OC(C)C)N(CCCCCCN1C[C@H](O)[C@@H](O)[C@H](O)[C@H]1CO)C1CCCCC1 |  |  |  | > 500 µM | 310 µM | 0.3 µM | 3.4 µM |
| NC(=O)N(CCCCCCN1C[C@H](O)[C@@H](O)[C@H](O)[C@H]1CO)C1CCCCC1 |  |  |  | > 500 µM | > 500 µM | 100 µM | 14.2 µM |
| CCCNC(=O)N(CCCCCCN1C[C@H](O)[C@@H](O)[C@H](O)[C@H]1CO)C1CCCCC1 |  |  |  | > 500 µM | > 500 µM | 25 µM | 15.8 µM |
| CC(C)(C)NC(=O)N(CCCCCCN1C[C@H](O)[C@@H](O)[C@H](O)[C@H]1CO)C1CCCCC1 | 92.8% | 93.6% | 87.6% | > 500 µM | > 500 µM | 0.74 µM | 0.25 µM |
| O=C1OC[C@H](c2ccccc2)N1CCCCCCN1C[C@H](O)[C@@H](O)[C@H](O)[C@H]1CO |  |  |  | > 500 µM |  |  | 0.8 µM |
| O=C1OC[C@@H](c2ccccc2)N1CCCCCCN1C[C@H](O)[C@@H](O)[C@H](O)[C@H]1CO |  |  |  | > 500 µM |  |  | 3.5 µM |
| O=c1oc2ccccc2n1CCCCCCN1C[C@H](O)[C@@H](O)[C@H](O)[C@H]1CO | 86.9% | 101% | 86.7% | > 500 µM | > 500 µM | 0.4 µM | 0.4 µM |
